Compounds with a hit are over-represented: about 1.8% of the library has one in this group of screens.
DDE Tn6 FP inh = inhibitors of Tn6 peptide binding to human fibrin DD(E); P02675; Fibrin DD(E) TRITC-Tn6 fluorescence polarization displacement; inhibition, % at 8.3 µM; hit rate 0.21% among 370,000;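 active = inhibition above a per-campaign cutoff: mean of compounds within control limits plus 3 SD, cut at about 15% in these data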
Target sequence (P02675 whole entry, looked up): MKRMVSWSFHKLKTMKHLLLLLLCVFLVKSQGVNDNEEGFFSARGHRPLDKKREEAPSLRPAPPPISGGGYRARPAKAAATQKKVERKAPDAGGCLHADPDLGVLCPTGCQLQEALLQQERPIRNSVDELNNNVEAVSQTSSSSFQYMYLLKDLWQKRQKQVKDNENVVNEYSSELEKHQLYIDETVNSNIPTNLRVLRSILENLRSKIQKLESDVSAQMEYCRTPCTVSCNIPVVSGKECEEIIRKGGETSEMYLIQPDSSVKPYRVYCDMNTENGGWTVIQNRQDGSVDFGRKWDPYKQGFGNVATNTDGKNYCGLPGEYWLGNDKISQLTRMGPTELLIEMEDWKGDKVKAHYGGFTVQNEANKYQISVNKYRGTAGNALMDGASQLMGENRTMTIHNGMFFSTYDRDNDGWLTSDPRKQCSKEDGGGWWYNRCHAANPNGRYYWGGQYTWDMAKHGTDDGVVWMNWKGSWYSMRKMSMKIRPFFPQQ
HTRA1 inhibitor = inhibitors of human serine peptidase HTRA1; recombinant HTRA1, FP-rhodamine activity-based probe, fluorescence polarization; Q92743; inhibition, % at 5.96 µM; hit rate 0.5% among 340,000; AID 504803; in the data active = inhibition above about 36%
ABHD4 inh = ABHD4 (mouse) inhibition, primary FP screen; Q8VD66; purified mABHD4, FP-Rh probe fluorescence polarization; inhibition, % at 8.92 µM; hit rate 0.54% among 370,000; AID 720543;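 active = inhibition exceeding the mean over every tested compound plus 3 SD, cut at about 30% in these data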
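Doses – 8.92 µM, single dose · Material – wild-type mouse ABHD4 protein · Replication – single well per compound (singlicate) · Measure – percent inhibition of probe binding, normalized to plate controls · Schedule – 45 min compound pre-incubation plus 60 min probe step, 25 °C · Detection – fluorescence polarization with parallel and perpendicular emission, 525/598 nm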
SIAE inh = inhibitors of human sialic acid acetylesterase SIAE. hit rate 0.69% among 370,000. inhibition, % at 9.66 µM. SIAE FP-Rh probe binding, fluorescence polarization. Q9HAT2;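 active = inhibition above a cutoff: mean of compounds within the control limits plus 3 SD of those, cut at about 17% in these data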
DDE Tn7 FP inh = DD(E)-Tn7 binding inhibition, primary FP screen. P02675. FP displacement of FITC-Tn7 peptide from fibrin DD(E); 0% = median of compound wells per plate. inhibition, % at 8.3 µM. hit rate 0.13% among 370,000;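 active = inhibition above the mean of compounds falling within the control limits plus 3 SD of them, cut at about 14% in these data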
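Test system – human fibrin DD(E) · Times – 10 min preincubation, 3 h with tracer, room temperature · Detection – fluorescence polarization of the labelled Tn7 tracer · Measure – percent inhibition normalized to high-control wells · Benchmarks – high control wells with 10 µM unlabelled Aha-Tn7 peptide (full inhibition) · Repeats – singlicate testing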
TCR-CD3 inh = human TCR-CD3 binding inhibition; hit rate 0.37% among 360,000; TAMRA-labeled TCR probe fluorescence, biochemical; inhibition, % at 9.4 µM; in the data active = inhibition above about 19%;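 also: recombinant mutant TCR 2C K166C tagged with TAMRA read by polarization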
Tn6 DDE ctr = counter-screen hit for Tn6 peptide-fibrin DD(E) binding disruption; shares compounds with DDE Tn6 FP inh; AID 720621; TRITC-Tn6 fluorescence polarization displacement; 0% = median of compound wells, not DMSO; inhibition, % at 8.3 µM; hit rate 2% among 680;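 active = inhibition above the mean of test compounds lying between the control limits plus 3 SD of those, cut at about 14% in these data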
DDE Tn6 confirm = confirmation of inhibitors of Tn6 binding to human fibrin DD(E); shares compounds with DDE Tn6 FP inh; FP displacement of TRITC-Tn6 peptide from DD(E); 0% = per-plate median of test wells; inhibition, % at 8.3 µM; hit rate 10% among 680; AID 720631;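 active = inhibition above the mean of compounds lying within the control limits plus 3 SD, cut at about 16% in these data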
Each line names hits and unclear results; the compound was inactive in the other large screens (follow-up assays come after a bar, where shown).

CCCCCCSc1cccc(-c2nc3ccc(C)cn3c2NC2CCCCC2)c1	none
COC(=O)[C@]12C=CCN1[C@@H](c1ccc(Cl)cc1)c1c(c3ccccc3n1S(=O)(=O)c1ccc(C)cc1)C2	DDE Tn6 FP inh 28 (no result: HTRA1 inhibitor, TCR-CD3 inh) | Tn6 DDE ctr inactive | DDE Tn6 confirm inactive
Cc1cc(C)cc(NC(=S)N2CCN(S(C)(=O)=O)CC2)c1	DDE Tn6 FP inh 16 | Tn6 DDE ctr inactive | DDE Tn6 confirm inactive
Cc1cccc(C(=O)NNC(=O)c2ccc(-c3ccccc3)cc2)c1	none
COc1ccc(OC)c(NC(=O)Nc2ccc3c(c2)OCO3)c1	none
COc1ccc(S(=O)(=O)N2CCC[C@H]2C(=O)N2CCC[C@H]2C(=O)N(C)Cc2ccccc2)cc1C	none (no result: HTRA1 inhibitor)
O=C(CSc1ccc(-c2nc3ccccc3[nH]2)cn1)Nc1ccc(S(=O)(=O)N2CCCC2)cc1	DDE Tn6 FP inh 59 | Tn6 DDE ctr inactive | DDE Tn6 confirm inactive
CCc1nc2ccc(C(=O)NCCc3ccc(OC)c(OC)c3)cc2nc1CC	none
O=C(CCC(=O)N1CCN(S(=O)(=O)c2ccc([N+](=O)[O-])cc2)CC1)N1CCOCC1	none
COc1cc(OC)cc(C(=O)NC(=S)NNC(=O)c2cnccn2)c1	none
CCc1cc(=O)oc2c3c(cc(OCC(=O)NCCCn4ccnc4)c12)OC(C)(C)CC3	DDE Tn6 FP inh 15 | Tn6 DDE ctr inactive | DDE Tn6 confirm inactive
O=C(Cc1cccc2ccccc12)NC(NC(=S)Nc1ccccc1Cl)C(Cl)(Cl)Cl (stereo not drawn)	DDE Tn6 FP inh 25 | Tn6 DDE ctr inactive | DDE Tn6 confirm inactive
Cc1c(Cc2ccccc2)c(=O)oc2cc(OCc3nn[nH]n3)ccc12	none
CC(C1CC1)N(Cc1ccccc1)C(=O)NC(=O)c1ccccc1 (stereo not drawn)	DDE Tn6 FP inh 18 | Tn6 DDE ctr inactive | DDE Tn6 confirm inactive
OCCNCc1cccc(-c2ccccc2)c1O	none
CCCCn1c(N)c(Br)c(=O)[nH]c1=O	none
COc1cccc2cc(-c3n[nH]c(=S)n3C)oc12	DDE Tn6 FP inh 18 | Tn6 DDE ctr inactive | DDE Tn6 confirm inactive
Cc1ccccc1C1C(C#N)=C(N)N(N(C)C)C2=C1C(=O)CC(C)(C)C2 (stereo not drawn)	none
CC1=C([N+](=O)[O-])C(c2ccccc2)C2=C(N1)c1ccccc1C2=O (stereo not drawn)	none
O=C(NCCc1ccc(C(F)(F)F)cc1)c1ccc(Cl)nc1	none
Cc1cccnc1C(NC(=O)C1CCN(CCOc2ccc(Cl)cc2Cl)CC1)c1ccc(Cl)cc1 (stereo not drawn)	DDE Tn6 FP inh 16 (no result: HTRA1 inhibitor) | Tn6 DDE ctr inactive | DDE Tn6 confirm inactive
COC(=O)C1=C(C)N(Cc2cccc(C(F)(F)F)c2)C(=NCc2ccc(OC)cc2)NC1c1ccc(Cl)cc1 (stereo not drawn)	none (no result: HTRA1 inhibitor)
O=C(CSc1nnc(SCc2cccc3ccccc23)s1)Nc1ccc(S(=O)(=O)Nc2nccs2)cc1	DDE Tn6 FP inh 22 (no result: HTRA1 inhibitor, TCR-CD3 inh) | Tn6 DDE ctr inactive | DDE Tn6 confirm 17
Cc1cc(C(=O)O)ccc1N/C=C1\CCCC(C)C1=O (stereo not drawn)	none
Cc1ccc(NNC(=O)c2ccc(Cl)cc2)nn1	none
CNc1nc(Cl)c(SC)c(NCc2cccc(OC)c2)n1	DDE Tn6 FP inh 17 | Tn6 DDE ctr inactive | DDE Tn6 confirm inactive
Cc1ccc(C(O)c2ncc(-c3cccc(C(F)(F)F)c3)[nH]2)cc1F (stereo not drawn)	none (no result: HTRA1 inhibitor)
Cc1ccc(C(=O)OCC(=O)NNC(=O)c2ccccc2)c(O)c1	none
CC(O)(c1ccccc1)c1nc(-c2ccncc2)cs1 (stereo not drawn)	none (no result: HTRA1 inhibitor)
C#CCOCCOCCOCCNc1nc(N2CCN(C(=O)Cn3cc(CC(C)O)nn3)CC2)nc(N2CCN(C(=O)[C@H](C)n3cc(CCC(=O)O)nn3)CC2)n1 (stereo partly drawn)	none
CN(C(=O)c1ccccc1Cl)c1ccccc1	DDE Tn6 FP inh 15 | Tn6 DDE ctr inactive | DDE Tn6 confirm inactive
CCc1ccc(CCNC(=O)OC2CCC23CCC(c2ccccc2)CC3)cc1 (stereo not drawn)	none (no result: HTRA1 inhibitor, TCR-CD3 inh)
O=C(Nc1ccncc1)c1cc(C2CCCCN2C(=O)CCc2ccccc2)on1 (stereo not drawn)	DDE Tn6 FP inh 15 (no result: HTRA1 inhibitor) | Tn6 DDE ctr inactive | DDE Tn6 confirm inactive
O=C(CCNC(=O)c1ccc([N+](=O)[O-])cc1)NCCc1ccccc1	none
CN(Cc1ccccc1)C(=O)OCc1cn(Cc2ccc(F)cc2F)nn1	DDE Tn6 FP inh 17 (no result: HTRA1 inhibitor, TCR-CD3 inh) | Tn6 DDE ctr inactive | DDE Tn6 confirm inactive
S=C(NCCN1CCOCC1)NC1CCCC1	none
Cc1cc(C(=O)Nc2ccc(S(=O)(=O)N3CCCC3)cc2)cs1	DDE Tn6 FP inh 16 | Tn6 DDE ctr inactive | DDE Tn6 confirm inactive
O=C1CC2CCCC(C1)S2=O (stereo not drawn)	none
O=C(Oc1ccc(N(Cc2cccs2)C2=NS(=O)(=O)c3ccccc32)cc1)c1ccc(Cl)cc1	DDE Tn6 FP inh 17 | Tn6 DDE ctr inactive | DDE Tn6 confirm inactive
CCOC(=O)Nc1ccc2c(c1)Cc1cc([N+](=O)[O-])ccc1-2	DDE Tn6 FP inh 17 | Tn6 DDE ctr inactive | DDE Tn6 confirm inactive
Cc1cccc(C(=O)NNC(=O)CN2C(=O)c3ccccc3C2=O)c1	DDE Tn6 FP inh 17 | Tn6 DDE ctr inactive | DDE Tn6 confirm inactive
CC(C)C(OC(=O)CN1C(=O)COc2ccccc21)C(=O)NC1CCCC1 (stereo not drawn)	none
Cc1cn([C@H]2C[C@H](O)[C@@H](/C=C/C(=O)NCCC(C)C)O2)c(=O)[nH]c1=O	DDE Tn6 FP inh 15 (no result: HTRA1 inhibitor) | Tn6 DDE ctr inactive | DDE Tn6 confirm inactive
COc1ccc(C(CNC(=O)C(=O)NC2CCCCC2)N2CCN(C)CC2)cc1 (stereo not drawn)	DDE Tn6 FP inh 16 | Tn6 DDE ctr inactive | DDE Tn6 confirm inactive
C=C(O[C@H]1[C@H](O)CC=C(C(=O)O)[C@@H]1O)C(=O)O	none (no result: HTRA1 inhibitor, TCR-CD3 inh)
COc1cc(CNc2ccc(N3CCOCC3)cc2)cc(Br)c1OC	none
CCN(C)C1CN(Cc2cn(Cc3ccc(F)cc3)nn2)S(=O)(=O)C1 (stereo not drawn)	none (no result: HTRA1 inhibitor)
CC1CC(=O)Nc2ccccc2N1C(=O)COc1cc(Cl)ccc1Cl (stereo not drawn)	none
O=C(Nc1ccc(Cl)cn1)C1CCN(c2ncnc3c2nc2n3CCCCC2)CC1	DDE Tn6 FP inh 17 | Tn6 DDE ctr inactive | DDE Tn6 confirm inactive
COc1ccc(-c2nc(-c3ccccn3)nc(N3CCN(C)CC3)c2C#N)cc1	DDE Tn6 FP inh 17 | Tn6 DDE ctr inactive | DDE Tn6 confirm inactive
